# Screening data as filed in PubChem BioAssay.
# T cell HTS: modulators of CD8 T cell-vesicle binding, primary screen, mouse 2C CD8+ T cells, flow cytometry; 2C CD8+ T cell-vesicle binding; stronger effect = lower value; response (vesicle binding), % at 7 µM; 330,000 tested, 0.068% active;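 active means response, share of CD8 T cells binding vesicles, and their 90th percentile fluorescence all below set limits, cut at about 80% in these data, passing the limit was not always enough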;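 further: values below 100% mean blocked vesicle binding to the CD8+ T cells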
#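 Incubation: binding step 1.5 h, 37 °C, antibody labelling 20 min, ice; system: murine 2C transgenic CD8+ T lymphocytes; technique: cytometric PE anti-B7-1 and Alexa647 anti-CD8 signals after 1% paraformaldehyde fixation; also added: QL9-charged Drosophila Ld/ICAM-1/B7-1 vesicles; control set: naked versus QL9-loaded vesicles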
# GPR7 antag: GPR7 receptor antagonists, primary screen, cell-based, fluorescence, single concentration; AID 1861, 2009; Neuropeptides B/W receptor type 1 (Homo sapiens), P48145; 290,000 tested, 1.1% active; GPR7-expressing cells, fluorescence antagonist assay; inhibition, % at 4.4 µM; in the data active means inhibition above about 16%, passing the limit was not always enough;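 further: cells stimulated with the agonist NPW; 0% = agonist with vehicle and 100% = vehicle without agonist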
# CHT PAM: CHT positive allosteric modulators, primary screen, cell-based, membrane potential dye, choline EC20; 310,000 tested, 0.49% active; High affinity choline transporter 1 (Homo sapiens), Q9GZV3; CHT-expressing cells; stronger effect = higher value; LV-AA mutant CHT in HEK293 cells; B-score at 10 µM;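 active means initial fluorescence not abnormally high and integrated response B-score, plate-corrected, over 3 SD above library mean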
# pCIP destab: p/CIP-EGFP fusion destabilizers, primary screen, fluorescence, F442A cells; 290,000 tested, 0.01% active; 16 h; Q05BA5; decrease of EGFP signal, % at 10 µM;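 active means EGFP signal decrease of at least 30% at 10 µM or well 3 SD below plate mean, unless failing retest; inactive means the rest, including hits failing retest or dose response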
# DSG3 Ab inh: inhibitors of pemphigus antibody binding to DSG3, primary screen, biochemical, bead-based, flow cytometry, scFv-GFP. Desmoglein-3 (Homo sapiens), P32926. DSG3-coupled beads, scFv-anti-DSG3-GFP binding; stronger effect = lower value. binding (percent of control), % at 10 µM. 310,000 tested, 0.48% active. AID 588358, 2011;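 active means binding more than 3 SD below its plate's average and above zero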;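 further: hits lower antibody fragment binding to DSG3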
# CHT inh: inhibitors of human choline transporter CHT; CHT-expressing cells, membrane potential dye, choline response; stronger effect = lower value; B-score at 10 µM; 310,000 tested, 0.86% active;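 active means B-score over 3 SD under the library average, and starting fluorescence ratio not unusually high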;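 further: choline stimulus applied at its EC90 after an EC20 pre-addition; B-score computed on integrated fluorescence ratio after choline addition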
# GPR7 antag cf: GPR7 receptor antagonists, confirmation, cell-based, fluorescence, single concentration. shares compounds with GPR7 antag. GPR7-expressing cells, calcium fluorescence antagonist mode. inhibition, % at 4.4 µM. 2,400 tested, 52% active. AID 1952, 2009; in the data active means inhibition above about 24%;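 further: stimulated with the GPR7 agonist NPW; 0% = agonist plus vehicle and 100% = vehicle alone without agonist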
# MCHR1 antag: MCHR1 antagonists in cells, counter-screen for GPR7 antagonist project, cell-based, fluorescence, human | shares compounds with GPR7 antag | MCHR1-expressing cells, fluorescence antagonist assay | inhibition, % at 4.4 µM | 2,400 tested, 62% active | AID 2148, 2009; in the data active means inhibition above about 22%;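 further: 0% = vehicle with agonist and 100% = vehicle without agonist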
# CHT inh conf: CHT inhibitors, confirmation, cell-based, membrane potential dye, duplicate; shares compounds with CHT inh; CHT-expressing cells, choline membrane potential dye; LV-to-AA substituted CHT, HEK293 cells; CHT activity remaining % of control (stronger effect = lower value), % at 10 µM; 2,400 tested, 70% active; AID 493221, 2011;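 active means choline transporter activity left, mean of duplicates at 10 µM, below buffer-only control mean minus 3 SD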;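 further: depolarization triggered by choline at its EC90 following an EC20 pre-addition; 0% = hemicholinium-3 full block and 100% = buffer-only control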
# HEK293 MPD ctr: membrane potential effects in parental HEK293, counter-screen for CHT inhibitor project, cell-based, membrane potential dye. choline response; active = decrease or increase beyond buffer ±3SD. 2,400 tested, 4% active. AID 493222, 2011. membrane potential ratio readout (active if shifted either direction beyond buffer ±3SD; no single direction) at 10 µM. shares compounds with CHT inh;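 further: parental cells lack the transporter so any hit is non-specific; ratio is peak minus trough fluorescence over baseline after EC90 choline challenge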
# Numbers without * were called inactive; i = inactive; x = not tested or not shown; ! = not active in a repeat. Hits are enriched below; roughly 2.3% of the tested compounds scored in any of these assays.
SMILES,T cell HTS,GPR7 antag,CHT PAM,pCIP destab,DSG3 Ab inh,CHT inh,GPR7 antag cf,MCHR1 antag,others
CCCCOc1ccc(CCN)cc1Cl,465,29*,i,-9,99,i,26*,30*,
COc1cc(C)c(CNCCc2c[nH]c3ccccc23)cc1C,42,38*,i,5,105,i,22,55*,
O=C(NCC1=C(c2ccc3ccccc3c2)C[C@@H]2CC[C@H]1N2Cc1ccco1)c1nccs1,x,x,x,x,111,x,x,x,
CCOc1ccc(N=Cc2c(O)n(-c3ccc(C)c(C)c3)c(=O)[nH]c2=O)cc1,389,2,i,5,104,i,x,x,
c1ccc(CN2Cc3ccccc3-n3nncc3C2)nc1,x,x,x,x,109,x,x,x,
CC1CCCN(c2ccc(C(=O)N3CCC4(CC3)OCCO4)cc2[N+](=O)[O-])C1 (stereo not drawn),244,-1,i,12,x,i,x,x,
CC(C)OCCCNC(=O)c1c(N)n(CC2CCCO2)c2nc3ccccc3nc12 (stereo not drawn),265,15*,i,-23,112,-5.1*,x,x,CHT inh conf=i;HEK293 MPD ctr=i
Clc1cc(I)cc(Cl)c1NC1=NCCN1,350,x,i,x,98,-7*,x,x,CHT inh conf=6.0%*;HEK293 MPD ctr=i
O=C(Nc1ccc(Cl)cc1)Nc1nccs1,179,30*,i,4,x,i,28*,42*,
CCc1ccccc1NC(=O)CNC1CCCCC1,157,25*,i,-12,101,i,0,7,
CC1=CC2/C=C(\C)CCC(O)C(O)/C=C/C(=O)C23C(=O)NC(CC(C)C)C3C1C (stereo not drawn),199,5,i,-1,103,-6.5*,x,x,CHT inh conf=24%*;HEK293 MPD ctr=i
C[C@@H]1CN([C@@H](C)CO)C(=O)CCCn2nncc2CO[C@H]1CN(C)C(=O)Oc1ccc2ccccc2c1,x,x,x,x,103,x,x,x,
CC(=O)OCC[N+](C)(C)C,230,8,i,-5,122,-7.5*!,x,x,CHT inh conf=25%*;HEK293 MPD ctr=i
Fc1ccc2c(c1)nnn2C1CCN(Cc2nnnn2C2CCCCC2)CC1,124,27*,i,-16,x,i,13,5,
CCOc1ccc(N=Cc2c(O)n(-c3cc(C)cc(C)c3)c(=O)[nH]c2=O)cc1,751,24*,i,-2,107,i,-4,7,
CN1CCN(c2ccc([N+](=O)[O-])c(NCc3ccco3)c2)CC1,235,-7,i,9,112,i,x,x,
CNC(C)Cc1ccccc1Sc1ccc(O)cc1 (stereo not drawn),214,30*,i,0,102,i,30*,30*,
CCOc1cccc(CNCCc2c(C)[nH]c3ccc(OC(F)(F)F)cc23)c1O,338,53*,i,-6,101,i,84*,95*,
COC(=O)Cn1cc(C=C2C(=O)NC(=O)NC2=O)c2ccccc21,134,20,i,6,108,i,x,x,
C[C@]12CCC3C(CC[C@H]4C[C@H](O)CC[C@]34C)C1C[C@H](O)[C@H]2O (stereo partly drawn),x,x,x,x,118,x,x,x,
COc1ccc(C)cc1NC1=NC(C)(C)CS1,518,-5,i,3,91,i,x,x,
c1ccc2c(CN3CCCCCCC3)c[nH]c2c1,404,-1,i,-8,103,-11*,x,x,CHT inh conf=2.7%*;HEK293 MPD ctr=i
CCn1cc(C=C2C(=O)N(C)C(=O)N(C)C2=O)c2ccccc21,388,32*,i,-3,118,i,-8,9,
CCCNC(=O)c1c(N)n(CC2CCCO2)c2nc3ccccc3nc12 (stereo not drawn),375,0,i,-5,74,i,x,x,
Cc1ccccc1NC(=O)N1Cc2ccccc2-n2nncc2C1,x,x,x,x,98,x,x,x,
SMILES,T cell HTS,GPR7 antag,CHT PAM,pCIP destab,DSG3 Ab inh,CHT inh,GPR7 antag cf,MCHR1 antag,others
C/C1=C\[C@@H](C)C/C=C/[C@H]2[C@@H]3O[C@]3(C)[C@@H](C)[C@H]3[C@H](Cc4c[nH]c5ccccc45)NC(=O)[C@]32C(=O)/C=C/C(=O)[C@@H]1O,208,-10,i,-4,96,i,x,x,
COc1ccc2[nH]c(C)c(CCNCc3cccnc3)c2c1,150,x,x,x,x,x,x,x,
CCOc1cc(/C=C2/C(=O)NC(=O)N(c3ccc(CC)cc3)C2=O)ccc1OC(=O)c1cccs1,461,-6,i,-5,100,-6.6*,x,x,CHT inh conf=59%*;HEK293 MPD ctr=i
O=P1(c2ccccc2)Nc2ccccc2N1c1ccccc1 (stereo not drawn),x,x,x,x,115,x,x,x,
CCOC(=O)C1CCCN(c2ccc([N+](=O)[O-])c3nonc23)C1 (stereo not drawn),x,45*,x,-675,428,x,42*,68*,
CN1CCN(c2ccc([N+](=O)[O-])c(N)c2)CC1,188,4,i,-5,96,i,x,x,
CC/C(=N\NC(=O)c1ccccc1Cl)c1c(O)n(C2CCCCC2)c(=O)[nH]c1=O,i,35*,i,-7,104,i,0,6,
Brc1ccc2c(c1)C(OC1CN3CCC1CC3)c1ccccc1CS2 (stereo not drawn),226,17,i,5,94,-6.5*,x,x,CHT inh conf=34%*;HEK293 MPD ctr=i
CCOc1cc2c(cc1OCC)-n1cccc1C(c1cc(C)c(OC)cc1C)NC2 (stereo not drawn),213,8,i,-7,109,-5*,x,x,CHT inh conf=i;HEK293 MPD ctr=i
CCOC(=O)CC1c2ccccc2-n2nncc2CN1CC1CCCCC1 (stereo not drawn),x,x,x,x,99,x,x,x,
